Measurements published in ChEMBL document CHEMBL1275486, “Kinetic characterization of VIM-7, a divergent member of the VIM metallo-beta-lactamase family” (Antimicrob Agents Chemother, 2008).

Assays:
Settings in all cases: 07-406
[1] = tested on: CC(=O)OCC1=C(C(=O)O)N2C(=O)[C@@H](NC(=O)Cc3cccs3)[C@H]2SC1; test: (§1) Activity of Pseudomonas aeruginosa beta-lactamase VIM-7 by spectrophotometry
Procedure, shortened: (§2)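 Recombinant enzyme was expressed in E. coli BL21(DE3) from pET-26b and purified from the periplasm to >99%, with concentration taken from A280. Hydrolysis was followed spectrophotometrically at 25°C in 50 mM sodium cacodylate pH 7.0 with 100 μM ZnCl2 and 0.1 mg/ml BSA. Km and kcat came from initial velocity versus substrate concentration. Some Km values were taken as competitive Ki against nitrocefin reporter.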

[2] = tested on: CC(C)(O/N=C(\C(=O)N[C@@H]1C(=O)N2C(C(=O)[O-])=C(C[n+]3ccccc3)CS[C@H]12)c1csc(N)n1)C(=O)O; test: as §1; procedure, shortened: as §2
[3] = tested on: CC1(C)S[C@@H]2[C@H](NC(=O)C(C(=O)O)c3ccccc3)C(=O)N2[C@H]1C(=O)O; test: as §1; procedure, shortened: as §2
[4] = tested on: CC1(C)S[C@@H]2[C@H](NC(=O)Cc3ccccc3)C(=O)N2[C@H]1C(=O)O; test: as §1; procedure, shortened: as §2
[5] = tested on: CC1(C)S[C@@H]2[C@H](NC(=O)[C@H](N)c3ccccc3)C(=O)N2[C@H]1C(=O)O; test: as §1; procedure, shortened: as §2
[6] = tested on: CC1(C)S[C@@H]2[C@H](NC(=O)[C@H](NC(=O)N3CCNC3=O)c3ccccc3)C(=O)N2[C@H]1C(=O)O; test: as §1; procedure, shortened: as §2
[7] = tested on: CC1(C)[C@H](C(=O)O)N2C(=O)C[C@H]2S1(=O)=O; test: as §1; procedure, shortened: as §2
[8] = tested on: CCN1CCN(C(=O)N[C@@H](C(=O)N[C@@H]2C(=O)N3[C@@H]2SC(C)(C)[C@@H]3C(=O)O)c2ccccc2)C(=O)C1=O; test: as §1; procedure, shortened: as §2
[9] = tested on: CO/N=C(\C(=O)N[C@@H]1C(=O)N2C(C(=O)O)=C(COC(C)=O)CS[C@H]12)c1csc(N)n1; test: as §1; procedure, shortened: as §2
[10] = tested on: CO/N=C(\C(=O)N[C@@H]1C(=O)N2C(C(=O)O)=C(COC(N)=O)CS[C@H]12)c1ccco1; test: as §1; procedure, shortened: as §2
[11] = tested on: CO/N=C(\C(=O)N[C@@H]1C(=O)N2C(C(=O)[O-])=C(C[N+]3(C)CCCC3)CS[C@H]12)c1csc(N)n1; test: as §1; procedure, shortened: as §2
[12] = tested on: CO[C@@]1(NC(=O)C(C(=O)O)c2ccc(O)cc2)C(=O)N2C(C(=O)O)=C(CSc3nnnn3C)CO[C@@H]21; test: as §1; procedure, shortened: as §2
[13] = tested on: CO[C@@]1(NC(=O)Cc2cccs2)C(=O)N2C(C(=O)O)=C(COC(N)=O)CS[C@@H]21; test: as §1; procedure, shortened: as §2
[14] = tested on: C[C@@H](O)[C@H]1C(=O)N2C(C(=O)O)=C(SCCNC=N)C[C@H]12; test: as §1; procedure, shortened: as §2
[15] = tested on: C[C@@H](O)[C@H]1C(=O)N2C(C(=O)O)=C(S[C@@H]3CN[C@H](C(=O)N(C)C)C3)[C@H](C)[C@H]12; test: as §1; procedure, shortened: as §2
[16] = tested on: C[C@@H](O)[C@H]1C(=O)N2C(C(=O)O)=C(S[C@@H]3CN[C@H](C(=O)Nc4cccc(C(=O)O)c4)C3)[C@H](C)[C@H]12; test: as §1; procedure, shortened: as §2
[17] = tested on: C[C@H]1[C@H](NC(=O)/C(=N\OC(C)(C)C(=O)O)c2csc(N)n2)C(=O)N1S(=O)(=O)O; test: as §1; procedure, shortened: as §2
[18] = tested on: C[C@]1(Cn2ccnn2)[C@H](C(=O)O)N2C(=O)C[C@H]2S1(=O)=O; test: as §1; procedure, shortened: as §2
[19] = tested on: Cc1onc(-c2ccccc2Cl)c1C(=O)N[C@@H]1C(=O)N2[C@@H]1SC(C)(C)[C@@H]2C(=O)O; test: as §1; procedure, shortened: as §2
[20] = tested on: O=C(Cc1cccs1)N[C@@H]1C(=O)N2C(C(=O)O)=C(/C=C/c3ccc([N+](=O)[O-])cc3[N+](=O)[O-])CS[C@H]12; test: as §1; procedure, shortened: as §2
[21] = tested on: O=C(Cc1cccs1)N[C@@H]1C(=O)N2C(C(=O)[O-])=C(C[n+]3ccccc3)CS[C@H]12; test: as §1; procedure, shortened: as §2
[22] = tested on: O=C(O)[C@H]1/C(=C/CO)O[C@@H]2CC(=O)N21; test: as §1; procedure, shortened: as §2
[23] = tested on: CC(=O)OCC1=C(C(=O)O)N2C(=O)[C@@H](NC(=O)Cc3cccs3)[C@H]2SC1; test: (§3) Ratio of Kcat to Km for Pseudomonas aeruginosa beta-lactamase VIM-7 by spectrophotometry; procedure, shortened: as §2
[24] = tested on: CC(C)(O/N=C(\C(=O)N[C@@H]1C(=O)N2C(C(=O)[O-])=C(C[n+]3ccccc3)CS[C@H]12)c1csc(N)n1)C(=O)O; test: as §3; procedure, shortened: as §2
[25] = tested on: CC1(C)S[C@@H]2[C@H](NC(=O)C(C(=O)O)c3ccccc3)C(=O)N2[C@H]1C(=O)O; test: as §3; procedure, shortened: as §2
[26] = tested on: CC1(C)S[C@@H]2[C@H](NC(=O)Cc3ccccc3)C(=O)N2[C@H]1C(=O)O; test: as §3; procedure, shortened: as §2
[27] = tested on: CC1(C)S[C@@H]2[C@H](NC(=O)[C@H](N)c3ccccc3)C(=O)N2[C@H]1C(=O)O; test: as §3; procedure, shortened: as §2
[28] = tested on: CC1(C)S[C@@H]2[C@H](NC(=O)[C@H](NC(=O)N3CCNC3=O)c3ccccc3)C(=O)N2[C@H]1C(=O)O; test: as §3; procedure, shortened: as §2
[29] = tested on: CC1(C)[C@H](C(=O)O)N2C(=O)C[C@H]2S1(=O)=O; test: as §3; procedure, shortened: as §2
[30] = tested on: CCN1CCN(C(=O)N[C@@H](C(=O)N[C@@H]2C(=O)N3[C@@H]2SC(C)(C)[C@@H]3C(=O)O)c2ccccc2)C(=O)C1=O; test: as §3; procedure, shortened: as §2
[31] = tested on: CO/N=C(\C(=O)N[C@@H]1C(=O)N2C(C(=O)O)=C(COC(C)=O)CS[C@H]12)c1csc(N)n1; test: as §3; procedure, shortened: as §2
[32] = tested on: CO/N=C(\C(=O)N[C@@H]1C(=O)N2C(C(=O)O)=C(COC(N)=O)CS[C@H]12)c1ccco1; test: as §3; procedure, shortened: as §2
[33] = tested on: CO/N=C(\C(=O)N[C@@H]1C(=O)N2C(C(=O)[O-])=C(C[N+]3(C)CCCC3)CS[C@H]12)c1csc(N)n1; test: as §3; procedure, shortened: as §2
[34] = tested on: CO[C@@]1(NC(=O)C(C(=O)O)c2ccc(O)cc2)C(=O)N2C(C(=O)O)=C(CSc3nnnn3C)CO[C@@H]21; test: as §3; procedure, shortened: as §2
[35] = tested on: CO[C@@]1(NC(=O)Cc2cccs2)C(=O)N2C(C(=O)O)=C(COC(N)=O)CS[C@@H]21; test: as §3; procedure, shortened: as §2
[36] = tested on: C[C@@H](O)[C@H]1C(=O)N2C(C(=O)O)=C(SCCNC=N)C[C@H]12; test: as §3; procedure, shortened: as §2
[37] = tested on: C[C@@H](O)[C@H]1C(=O)N2C(C(=O)O)=C(S[C@@H]3CN[C@H](C(=O)N(C)C)C3)[C@H](C)[C@H]12; test: as §3; procedure, shortened: as §2
[38] = tested on: C[C@@H](O)[C@H]1C(=O)N2C(C(=O)O)=C(S[C@@H]3CN[C@H](C(=O)Nc4cccc(C(=O)O)c4)C3)[C@H](C)[C@H]12; test: as §3; procedure, shortened: as §2
[39] = tested on: C[C@]1(Cn2ccnn2)[C@H](C(=O)O)N2C(=O)C[C@H]2S1(=O)=O; test: as §3; procedure, shortened: as §2
[40] = tested on: Cc1onc(-c2ccccc2Cl)c1C(=O)N[C@@H]1C(=O)N2[C@@H]1SC(C)(C)[C@@H]2C(=O)O; test: as §3; procedure, shortened: as §2
[41] = tested on: O=C(Cc1cccs1)N[C@@H]1C(=O)N2C(C(=O)O)=C(/C=C/c3ccc([N+](=O)[O-])cc3[N+](=O)[O-])CS[C@H]12; test: as §3; procedure, shortened: as §2
[42] = tested on: O=C(Cc1cccs1)N[C@@H]1C(=O)N2C(C(=O)[O-])=C(C[n+]3ccccc3)CS[C@H]12; test: as §3; procedure, shortened: as §2
[43] = tested on: O=C(O)[C@H]1/C(=C/CO)O[C@@H]2CC(=O)N21; test: as §3; procedure, shortened: as §2

Metallo-b-lactamase (Pseudomonas aeruginosa), Q840P9, sequence (Q840P9 whole entry): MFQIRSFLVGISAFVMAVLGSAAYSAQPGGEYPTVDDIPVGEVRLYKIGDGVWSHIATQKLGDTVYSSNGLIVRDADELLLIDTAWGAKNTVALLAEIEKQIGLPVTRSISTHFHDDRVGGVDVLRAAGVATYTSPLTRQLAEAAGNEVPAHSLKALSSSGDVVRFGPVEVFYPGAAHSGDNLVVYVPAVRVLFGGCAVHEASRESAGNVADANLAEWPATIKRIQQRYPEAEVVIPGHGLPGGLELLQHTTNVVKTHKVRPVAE

“Metallo-b-lactamase (Pseudomonas aeruginosa), Q840P9” was tested, and the Km [1] was 45 µM, the kcat [1] was 180 s⁻¹ and the Km [2] was 120 µM. The kcat [2] was 1.4 s⁻¹, the Km [3] was 84 µM and the kcat [3] was 1200 s⁻¹. It also gave a Km [4] of 17 µM, a kcat [4] of 430 s⁻¹ and a Km [5] of 15 µM. For the same substance, the kcat [5] was 190 s⁻¹, the Km [6] was 66 µM and the kcat [6] was 78 s⁻¹. The Km [7] was 740 µM, the kcat [7] was 110 s⁻¹ and the Km [8] was 26 µM. The kcat [8] was 140 s⁻¹, the Km [9] was 22 µM and the kcat [9] was 56 s⁻¹. It also gave a Km [10] of 29 µM, a kcat [10] of 16 s⁻¹ and a Km [11] of 580 µM. For the same substance, the kcat [11] was 5.3 s⁻¹, the Km [12] was 75 µM and the kcat [12] was 230 s⁻¹. The Km [13] was 68 µM, the kcat [13] was 10 s⁻¹ and the Km [14] was 27 µM. For the same substance, the kcat [14] was 100 s⁻¹, the Km [15] was 38 µM and the kcat [15] was 42 s⁻¹. It also gave a Km [16] of 28 µM, a kcat [16] of 8 s⁻¹ and a Km [17] of 2700 µM. It also gave a Km [18] of 3500 µM, a kcat [18] of 68 s⁻¹ and a Km [19] of 860 µM. For the same substance, the kcat [19] was 2500 s⁻¹, the Km [20] was 58 µM and the kcat [20] was 1500 s⁻¹. The Km [21] was 250 µM, the kcat [21] was 180 s⁻¹ and the Km [22] was 940 µM. It also gave a kcat [22] of 2.3 s⁻¹, a kcat/Km [23] of 4e+06 M⁻¹ s⁻¹ and a kcat/Km [24] of 12000 M⁻¹ s⁻¹. For the same substance, the kcat/Km [25] was 1.4e+07 M⁻¹ s⁻¹, the kcat/Km [26] was 2.5e+07 M⁻¹ s⁻¹ and the kcat/Km [27] was 1.3e+07 M⁻¹ s⁻¹. It also gave a kcat/Km [28] of 1.2e+06 M⁻¹ s⁻¹, a kcat/Km [29] of 150000 M⁻¹ s⁻¹ and a kcat/Km [30] of 5.4e+06 M⁻¹ s⁻¹. For the same substance, the kcat/Km [31] was 2.6e+06 M⁻¹ s⁻¹, the kcat/Km [32] was 550000 M⁻¹ s⁻¹ and the kcat/Km [33] was 9100 M⁻¹ s⁻¹. It also gave a kcat/Km [34] of 3.1e+06 M⁻¹ s⁻¹, a kcat/Km [35] of 150000 M⁻¹ s⁻¹ and a kcat/Km [36] of 3.7e+06 M⁻¹ s⁻¹. The kcat/Km [37] was 1.1e+06 M⁻¹ s⁻¹, the kcat/Km [38] was 290000 M⁻¹ s⁻¹ and the kcat/Km [39] was 19000 M⁻¹ s⁻¹. The kcat/Km [40] was 2.9e+06 M⁻¹ s⁻¹, the kcat/Km [41] was 2.6e+07 M⁻¹ s⁻¹ and the kcat/Km [42] was 720000 M⁻¹ s⁻¹. It also gave a kcat/Km [43] of 2500 M⁻¹ s⁻¹.
